Source: ChEMBL document CHEMBL4316612, “Synthesis of novel dihydrotriazine derivatives bearing 1,3-diaryl pyrazole moieties as potential antibacterial agents” (Bioorg Med Chem Lett, 2019)
In brackets after ≈: the same amount, converted by molar mass.

Legend:
Format in all cases: functional
[1] = system: Staphylococcus aureus; test: Antibacterial activity against methicillin-resistant Staphylococcus aureus CCARM 3167 after 24 hrs by microtiter ELISA; conditions: CCARM 3167, 24 h
Summary of the method: (§1)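 Broth microdilution MIC. Bacteria grown to mid-log phase in Mueller-Hinton broth, diluted 1000-fold, and inoculated at 10^5 CFU/mL. Compounds in DMSO (final ≤0.05%) were given as two-fold serial dilutions, final 64-0.25 µg/mL. Plates were incubated 24 h at 37 °C and growth read at 650 nm. MIC is the lowest concentration giving complete growth inhibition. Three independent experiments; oxacillin and norfloxacin served as positive controls.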

[2] = system: Staphylococcus aureus; test: Antibacterial activity against methicillin-resistant Staphylococcus aureus CCARM 3506 after 24 hrs by microtiter ELISA; conditions: CCARM 3506, 24 h; summary of the method: as §1
[3] = system: Staphylococcus aureus; test: Antibacterial activity against quinolone-resistant Staphylococcus aureus CCARM 3505 after 24 hrs by microtiter ELISA; conditions: CCARM 3505, 24 h; summary of the method: as §1
[4] = system: Staphylococcus aureus; test: Antibacterial activity against quinolone-resistant Staphylococcus aureus CCARM 3519 after 24 hrs by microtiter ELISA; conditions: CCARM 3519, 24 h; summary of the method: as §1
[5] = system: Staphylococcus aureus; test: Antibacterial activity against Staphylococcus aureus RN4220 after 24 hrs by microtiter ELISA; conditions: RN4220, 24 h; summary of the method: as §1
[6] = system: Streptococcus mutans; test: Antibacterial activity against Streptococcus mutans 3289 after 24 hrs by microtiter ELISA; conditions: Streptococcus mutans, 3289, 24 h
Summary of the method: (§2)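 Two-fold serial broth dilution in Mueller-Hinton broth, final 64-0.25 µg/mL; compounds in DMSO (final ≤0.05%). Mid-log cultures diluted 1000-fold, inoculum 10^5 CFU/mL; oxacillin and norfloxacin as positive controls. After 24 h at 37 °C, growth read at 650 nm on a microtiter ELISA reader; MIC = lowest level giving complete growth inhibition. Run three times.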

[7] = system: Escherichia coli; test: Antibacterial activity against Escherichia coli KCTC 1924 after 24 hrs by microtiter ELISA; conditions: KCTC 1924, 24 h; summary of the method: as §2
[8] = system: Candida albicans; test: Antifungal activity against Candida albicans 7535 after 24 hrs by microtiter ELISA; conditions: Candida albicans, 7535, 24 h; summary of the method: as §2

Row | SMILES | MIC [1] [µg/mL] | MIC [2] [µg/mL] | MIC [3] [µg/mL] | MIC [4] [µg/mL] | MIC [5] [µg/mL] | MIC [6] [µg/mL] | MIC [7] [µg/mL] | MIC [8] [µg/mL]
1 | CCn1cc(C(=O)O)c(=O)c2cc(F)c(N3CCNCC3)cc21 [NORFLOXACIN] | 8 (≈ 25.1 µM) | 4 (≈ 12.5 µM) | > 64 | > 64 |  |  |  | 
2 | NC1=NC(c2cn(-c3ccc([N+](=O)[O-])cc3[N+](=O)[O-])nc2-c2ccc(Br)cc2)N=C(N2CCOCC2)N1 (configuration not stated) | 8 (≈ 14 µM) | 4 (≈ 7.01 µM) | 8 (≈ 14 µM) | 8 (≈ 14 µM) | 8 (≈ 14 µM) | 16 (≈ 28.1 µM) | 8 (≈ 14 µM) | 8 (≈ 14 µM)
3 | COc1c(N2C[C@@H]3CCCN[C@@H]3C2)c(F)cc2c(=O)c(C(=O)O)cn(C3CC3)c12 [MOXIFLOXACIN] |  |  |  | 4 (≈ 9.96 µM) | 0.25 (≈ 0.623 µM) | 0.25 (≈ 0.623 µM) |  | 
4 | COc1c(N2CCNC(C)C2)c(F)cc2c(=O)c(C(=O)O)cn(C3CC3)c12 (configuration not stated) [GATIFLOXACIN] | 2 (≈ 5.33 µM) | 2 (≈ 5.33 µM) | 8 (≈ 21.3 µM) | 4 (≈ 10.7 µM) | 0.25 (≈ 0.666 µM) | 0.25 (≈ 0.666 µM) | 2 (≈ 5.33 µM) | 
5 | Cc1ccc(-c2nn(-c3ccccc3)cc2C2N=C(N)NC(N3CCOCC3)=N2)cc1 (configuration not stated) | 32 (≈ 77 µM) | 32 (≈ 77 µM) | 64 (≈ 154 µM) | 64 (≈ 154 µM) | 64 (≈ 154 µM) | 64 (≈ 154 µM) | 64 (≈ 154 µM) | 64 (≈ 154 µM)
6 | CN(C)C1=NC(c2cn(-c3ccc([N+](=O)[O-])cc3[N+](=O)[O-])nc2-c2ccccc2Cl)N=C(N)N1 (configuration not stated) | 32 (≈ 66.1 µM) | 64 (≈ 132 µM) | 32 (≈ 66.1 µM) | 64 (≈ 132 µM) | 32 (≈ 66.1 µM) | 64 (≈ 132 µM) | 32 (≈ 66.1 µM) | 64 (≈ 132 µM)
7 | NC1=NC(c2cn(-c3ccccc3)nc2-c2cccc(Cl)c2)N=C(N2CCOCC2)N1 (configuration not stated) | 16 (≈ 36.7 µM) | 16 (≈ 36.7 µM) | 16 (≈ 36.7 µM) | 16 (≈ 36.7 µM) | 16 (≈ 36.7 µM) | 32 (≈ 73.4 µM) | 16 (≈ 36.7 µM) | 16 (≈ 36.7 µM)
8 | Cc1onc(-c2ccccc2)c1C(=O)N[C@@H]1C(=O)N2[C@@H]1SC(C)(C)[C@@H]2C(=O)O [OXACILLIN] | > 64 | > 64 | 1 (≈ 2.49 µM) | 1 (≈ 2.49 µM) |  |  |  | 
9 | NC1=NC(c2cn(-c3ccc([N+](=O)[O-])cc3[N+](=O)[O-])nc2-c2ccc(Cl)cc2Cl)N=C(N2CCOCC2)N1 (configuration not stated) | 8 (≈ 14.3 µM) | 8 (≈ 14.3 µM) | 8 (≈ 14.3 µM) | 16 (≈ 28.6 µM) | 16 (≈ 28.6 µM) | 16 (≈ 28.6 µM) | 8 (≈ 14.3 µM) | 8 (≈ 14.3 µM)
10 | CN(C)C1=NC(c2cn(-c3ccc([N+](=O)[O-])cc3[N+](=O)[O-])nc2-c2ccccc2Br)N=C(N)N1 (configuration not stated) | 32 (≈ 60.6 µM) | 32 (≈ 60.6 µM) | 32 (≈ 60.6 µM) | 64 (≈ 121 µM) | 32 (≈ 60.6 µM) | 32 (≈ 60.6 µM) | 32 (≈ 60.6 µM) | 64 (≈ 121 µM)
11 | NC1=NC(c2cn(-c3ccccc3)nc2-c2ccc(Br)cc2)N=C(N2CCOCC2)N1 (configuration not stated) | 8 (≈ 16.7 µM) | 4 (≈ 8.33 µM) | 16 (≈ 33.3 µM) | 8 (≈ 16.7 µM) | 8 (≈ 16.7 µM) | 32 (≈ 66.6 µM) | 16 (≈ 33.3 µM) | 16 (≈ 33.3 µM)
12 | CN(C)C1=NC(c2cn(-c3ccc([N+](=O)[O-])cc3[N+](=O)[O-])nc2-c2ccc(F)cc2)N=C(N)N1 (configuration not stated) | 32 (≈ 68.5 µM) | 32 (≈ 68.5 µM) | 64 (≈ 137 µM) | 64 (≈ 137 µM) | 32 (≈ 68.5 µM) | 32 (≈ 68.5 µM) | 32 (≈ 68.5 µM) | 32 (≈ 68.5 µM)
13 | CN(C)C1=NC(c2cn(-c3ccc([N+](=O)[O-])cc3[N+](=O)[O-])nc2-c2cccc(Cl)c2)N=C(N)N1 (configuration not stated) | 4 (≈ 8.27 µM) | 4 (≈ 8.27 µM) | 4 (≈ 8.27 µM) | 16 (≈ 33.1 µM) | 4 (≈ 8.27 µM) | 8 (≈ 16.5 µM) | 8 (≈ 16.5 µM) | 8 (≈ 16.5 µM)
14 | NC1=NC(c2cn(-c3ccccc3)nc2-c2ccc(Cl)cc2)N=C(N2CCOCC2)N1 (configuration not stated) | 16 (≈ 36.7 µM) | 16 (≈ 36.7 µM) | 16 (≈ 36.7 µM) | 16 (≈ 36.7 µM) | 16 (≈ 36.7 µM) | 32 (≈ 73.4 µM) | 16 (≈ 36.7 µM) | 16 (≈ 36.7 µM)
15 | CN(C)C1=NC(c2cn(-c3ccc([N+](=O)[O-])cc3[N+](=O)[O-])nc2-c2ccc(Br)cc2)N=C(N)N1 (configuration not stated) | 8 (≈ 15.1 µM) | 4 (≈ 7.57 µM) | 4 (≈ 7.57 µM) | 8 (≈ 15.1 µM) | 8 (≈ 15.1 µM) | 16 (≈ 30.3 µM) | 8 (≈ 15.1 µM) | 8 (≈ 15.1 µM)
16 | OC(Cn1cncn1)(Cn1cncn1)c1ccc(F)cc1F [FLUCONAZOLE] |  |  |  |  |  |  |  | 1 (≈ 3.27 µM)
